≈ marks a conversion by molar mass, not a printed value.
Columns and labels:
[1] = test system: Mus musculus; assay: Analgesic activity in mouse assessed as inhibition of hind paw lick at 100 mg/kg, ip by hot plate test; format: functional; details: route intraperitoneal
[2] = test system: Mus musculus; assay: Analgesic activity in mouse assessed as inhibition of acetic acid induced-abdominal writhing at 100 mg/kg, ip by Koster test; format: functional; details: Abdomen, route intraperitoneal
[3] = test system: Mus musculus; assay: Antiinflammatory activity against carrageenan-induced hind paw oedema in mouse assessed as inhibition of swelling thickness at 100 mg/kg, po after 90 mins; format: functional; details: 1.5 h
Procedure, shortened: (§1)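 Fasted mice (n = 5–6) were dosed orally with the sample in 0.5% CMC/water. One hour later, carrageenan (0.5 mg/25 µl in 154 mM saline) was injected subplantar into the right hind paw. The right-minus-left footpad thickness difference was measured with dial gauge callipers every 90 min over 6 h. Inhibition % is calculated versus vehicle control; mean ± SEM, Student's t test.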

[4] = test system: Mus musculus; assay: Antiinflammatory activity against carrageenan-induced hind paw oedema in mouse assessed as swelling thickness at 50 mg/kg, po after 90 mins; format: functional; procedure, shortened: as §1
[5] = test system: Mus musculus; assay: Antiinflammatory activity against carrageenan-induced hind paw oedema in mouse assessed as inhibition of swelling thickness at 200 mg/kg, po after 90 mins; format: functional; details: 1.5 h; procedure, shortened: as §1
[6] = test system: Mus musculus; assay: Antiinflammatory activity against carrageenan-induced hind paw oedema in mouse assessed as inhibition of swelling thickness at 100 mg/kg, po after 180 mins; format: functional; details: 3 h; procedure, shortened: as §1
[7] = test system: Mus musculus; assay: Antiinflammatory activity against carrageenan-induced hind paw oedema in mouse assessed as swelling thickness at 50 mg/kg, po after 180 mins; format: functional; procedure, shortened: as §1
[8] = test system: Mus musculus; assay: Antiinflammatory activity against carrageenan-induced hind paw oedema in mouse assessed as inhibition of swelling thickness at 200 mg/kg, po after 180 mins; format: functional; details: 3 h; procedure, shortened: as §1
[9] = test system: Mus musculus; assay: Antiinflammatory activity against carrageenan-induced hind paw oedema in mouse assessed as inhibition of swelling thickness at 100 mg/kg, po after 270 mins; format: functional; details: 4.5 h; procedure, shortened: as §1
[10] = test system: Mus musculus; assay: Antiinflammatory activity against carrageenan-induced hind paw oedema in mouse assessed as swelling thickness at 50 mg/kg, po after 270 mins; format: functional; procedure, shortened: as §1
[11] = test system: Mus musculus; assay: Antiinflammatory activity against carrageenan-induced hind paw oedema in mouse assessed as inhibition of swelling thickness at 200 mg/kg, po after 270 mins; format: functional; details: 4.5 h; procedure, shortened: as §1
[12] = test system: Mus musculus; assay: Antiinflammatory activity against carrageenan-induced hind paw oedema in mouse assessed as swelling thickness at 50 mg/kg, po after 360 mins; format: functional; procedure, shortened: as §1
[13] = test system: Mus musculus; assay: Antiinflammatory activity against carrageenan-induced hind paw oedema in mouse assessed as inhibition of swelling thickness at 200 mg/kg, po after 360 mins; format: functional; details: 6 h; procedure, shortened: as §1
[14] = test system: Staphylococcus aureus; assay: Antibacterial activity against Staphylococcus aureus ATCC 29213 after 24 hrs by broth microdilution test; format: functional; details: ATCC 29213, 24 h
Procedure, shortened: (§2)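 NCCLS broth microdilution in Mueller-Hinton broth with an inoculum of 5 × 10^5 cfu/mL. Compounds were dissolved in DMSO, diluted in sterile water, and tested as twofold dilutions from 512 to 0.5 µg/mL. Plates were incubated at 35 °C for 24 h. MIC is the lowest concentration preventing visible growth.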

[15] = test system: Enterococcus faecalis; assay: Antibacterial activity against Enterococcus faecalis ATCC 29212 after 24 hrs by broth microdilution test; format: functional; details: ATCC 29212, 24 h; procedure, shortened: as §2
[16] = test system: Escherichia coli; assay: Antibacterial activity against Escherichia coli ATCC 25922 after 24 hrs by broth microdilution test; format: functional; details: ATCC 25922, 24 h; procedure, shortened: as §2
[17] = test system: Pseudomonas aeruginosa; assay: Antibacterial activity against Pseudomonas aeruginosa ATCC 27853 after 24 hrs by broth microdilution test; format: functional; details: ATCC 27853, 24 h; procedure, shortened: as §2
[18] = test system: Candida albicans; assay: Antifungal activity against Candida albicans ATCC 90028 after 48 hrs by broth microdilution test; format: functional; details: ATCC 90028, 48 h
Procedure, shortened: (§3)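 Yeasts tested by NCCLS M27-A broth microdilution in RPMI 1640 (with L-glutamine, without sodium bicarbonate) with an inoculum of 0.5–2.5 × 10^3 cfu/mL. Compounds were prepared from DMSO solution diluted in water as twofold dilutions from 512 to 0.5 µg/mL. Plates were incubated at 35 °C for 48 h. MIC is the lowest concentration giving no visible growth.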

[19] = test system: Pichia kudriavzevii; assay: Antifungal activity against Candida krusei ATCC 6258 after 48 hrs by broth microdilution test; format: functional; details: ATCC 6258, 48 h; procedure, shortened: as §3
[20] = test system: Candida parapsilosis; assay: Antifungal activity against Candida parapsilosis ATCC 22019 after 48 hrs by broth microdilution test; format: functional; details: Lodderomyces parapsilosis, ATCC 22019, 48 h; procedure, shortened: as §3
[21] = test system: Mus musculus; assay: Antiinflammatory activity against carrageenan-induced hind paw oedema in mouse assessed as swelling thickness at 100 mg/kg, po after 360 mins; format: functional; procedure, shortened: as §1
[22] = test system: Mus musculus; assay: Antiinflammatory activity against carrageenan-induced hind paw oedema in mouse assessed as inhibition of swelling thickness at 100 mg/kg, po after 360 mins; format: functional; details: 6 h; procedure, shortened: as §1
[23] = test system: Mus musculus; assay: Toxicity in mouse assessed as ulceration effect at 200 mg/kg; format: functional, organism-based; parameters: dose 200 mg/kg
Procedure, shortened: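 Mice given 200 mg/kg orally in the carrageenan oedema study were killed under deep ether anaesthesia 6 h after treatment. Stomachs were opened along the greater curvature and examined under a dissecting microscope for lesions or bleeding. Result is expressed as the ratio of ulcerated animals per group.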

[24] = test system: Mus musculus; assay: Antiinflammatory activity against carrageenan-induced hind paw oedema in mouse assessed as swelling thickness at 100 mg/kg, po after 270 mins; format: functional; procedure, shortened: as §1
[25] = test system: Mus musculus; assay: Antiinflammatory activity against carrageenan-induced hind paw oedema in mouse assessed as swelling thickness at 200 mg/kg, po after 360 mins; format: functional; procedure, shortened: as §1

| Structure (SMILES) | inhibition in vivo at 100 mg/kg [1] [%] | inhibition in vivo at 100 mg/kg [2] [%] | inhibition in vivo at 100 mg/kg [3] [%] | Activity [4] [%] | inhibition in vivo at 200 mg/kg [5] [%] | inhibition in vivo at 100 mg/kg [6] [%] | Activity [7] [%] | inhibition in vivo at 200 mg/kg [8] [%] | inhibition in vivo at 100 mg/kg [9] [%] | Activity [10] [%] | inhibition in vivo at 200 mg/kg [11] [%] | Activity [12] [%] | inhibition in vivo at 200 mg/kg [13] [%] | MIC [14] [µg/mL] | MIC [15] [µg/mL] | MIC [16] [µg/mL] | MIC [17] [µg/mL] | MIC [18] [µg/mL] | MIC [19] [µg/mL] | MIC [20] [µg/mL] | also measured |
| --- | --- | --- | --- | --- | --- | --- | --- | --- | --- | --- | --- | --- | --- | --- | --- | --- | --- | --- | --- | --- | --- |
| CCCNC(=S)NNC(=O)Cn1c(=O)oc2ccc(C)cc21 | 18.1 | 59.7 | 79.8 | 147.3 | 29.1 | 46.1 | 147.1 | 25.1 | 13 | 188.2 | 11.1 | 176.7 | 6.6 | 256 (≈ 794 µM) | 512 (≈ 1590 µM) | 256 (≈ 794 µM) | 512 (≈ 1590 µM) | 256 (≈ 794 µM) | 256 (≈ 794 µM) | 256 (≈ 794 µM) | Activity [21]: 80.6% |
| Cc1ccc2oc(=O)n(Cc3n[nH]c(=S)n3-c3ccccc3)c2c1 | 13 | 49.6 | 79.8 | 122.8 | 53.2 | 63.3 | 115.5 | 47.7 | 31.8 | 157.3 | 16.7 | 147.2 | 5.5 | 256 (≈ 757 µM) | 256 (≈ 757 µM) | 256 (≈ 757 µM) | 256 (≈ 757 µM) | 128 (≈ 378 µM) | 128 (≈ 378 µM) | 128 (≈ 378 µM) | inhibition in vivo at 100 mg/kg [22]: 27.4%; Activity [23]: Not toxic |
| CNc1nnc(Cn2c(=O)oc3ccc(C)cc32)s1 | 54.3 | 73.8 | 62.7 | 66 | 63.5 | 21.4 | 101.3 | 46.9 | – | 106.8 | 33.3 | 96 | 14.5 | 512 (≈ 1850 µM) | 512 (≈ 1850 µM) | 512 (≈ 1850 µM) | 512 (≈ 1850 µM) | 256 (≈ 926 µM) | 256 (≈ 926 µM) | 256 (≈ 926 µM) | Activity [24]: 110.4%; Activity [21]: 106.7% |
| Cc1ccc2oc(=O)n(CC(=O)N/N=C/c3ccc(Cl)cc3)c2c1 | 50.7 | 62.5 | 64.7 | 72.5 | 17.1 | 5.1 | 89 | 22.8 | 5.3 | 111.8 | 17.2 | 107 | 7.7 | > 512 | > 512 | > 512 | > 512 | 128 (≈ 372 µM) | 256 (≈ 745 µM) | 256 (≈ 745 µM) | inhibition in vivo at 100 mg/kg [22]: 4.3% |
| Cc1ccc2oc(=O)n(CC(=O)NNC(=S)Nc3ccccc3)c2c1 | 23.9 | 55.6 | 79.8 | – | 40.3 | 31.3 | 140.9 | 53.4 | – | 162.6 | 30.5 | 153.3 | 34.1 | 256 (≈ 718 µM) | 512 (≈ 1440 µM) | 256 (≈ 718 µM) | 256 (≈ 718 µM) | 256 (≈ 718 µM) | 256 (≈ 718 µM) | 128 (≈ 359 µM) | Activity [23]: Not toxic; Activity [24]: 92%; Activity [21]: 79.2% |
| CNC(=S)NNC(=O)Cn1c(=O)oc2ccc(C)cc21 | 23.9 | 61.7 | 64.7 | 118.2 | 58 | 33.8 | 125.2 | – | – | 187.2 | 35.2 | 188.9 | 27.5 | 512 (≈ 1740 µM) | 256 (≈ 870 µM) | 256 (≈ 870 µM) | 128 (≈ 435 µM) | 128 (≈ 435 µM) | 128 (≈ 435 µM) | 128 (≈ 435 µM) | Activity [23]: Not toxic; Activity [21]: 85.8% |
| Cc1ccc2oc(=O)n(CC(=O)N/N=C/c3ccccc3)c2c1 | 23.9 | 62.5 | 79.8 | 98.3 | 63.5 | 30 | 100.1 | 37.8 | – | 108.8 | 27.2 | 115 | – | 256 (≈ 828 µM) | 512 (≈ 1660 µM) | 256 (≈ 828 µM) | 256 (≈ 828 µM) | 128 (≈ 414 µM) | 128 (≈ 414 µM) | 128 (≈ 414 µM) | Activity [24]: 95.4%; Activity [21]: 84.5% |
| CC1(C)S[C@@H]2[C@H](NC(=O)[C@H](N)c3ccccc3)C(=O)N2[C@H]1C(=O)O [AMPICILLIN] | – | – | – | – | – | – | – | – | – | – | – | – | – | 1 (≈ 2.86 µM) | – | – | – | – | – | – | – |
| OC(Cn1cncn1)(Cn1cncn1)c1ccc(F)cc1F [FLUCONAZOLE] | – | – | – | – | – | – | – | – | – | – | – | – | – | – | – | – | – | 1 (≈ 3.27 µM) | 64 (≈ 209 µM) | 8 (≈ 26.1 µM) | – |
| Cc1ccc2oc(=O)n(CC(=O)NN)c2c1 | 42 | 73.8 | 84.8 | 92.1 | 65.1 | 70.5 | 88.7 | – | 39.4 | 108.4 | 54.7 | 101.1 | 51.6 | 256 (≈ 1160 µM) | 512 (≈ 2310 µM) | 256 (≈ 1160 µM) | 256 (≈ 1160 µM) | 128 (≈ 579 µM) | 128 (≈ 579 µM) | 128 (≈ 579 µM) | inhibition in vivo at 100 mg/kg [22]: 27.4% |
| CCNC(=S)NNC(=O)Cn1c(=O)oc2ccc(C)cc21 | 18.1 | 44.4 | 57.1 | 116.7 | 19.4 | 36.3 | 21.5 | 54.6 | 35.6 | 139.1 | 27.8 | 127.8 | 47.2 | 256 (≈ 830 µM) | 512 (≈ 1660 µM) | 256 (≈ 830 µM) | 512 (≈ 1660 µM) | 256 (≈ 830 µM) | 256 (≈ 830 µM) | 256 (≈ 830 µM) | inhibition in vivo at 100 mg/kg [22]: 29.3%; Activity [23]: Not toxic |
| Cc1ccc2oc(=O)n(Cc3n[nH]c(=S)n3C)c2c1 | 2.2 | 49.6 | 79.8 | 67.5 | 42 | 11.8 | 85.1 | 38.6 | 14.8 | 120.7 | 15.8 | 97.8 | – | > 512 | > 512 | 512 (≈ 1850 µM) | 512 (≈ 1850 µM) | 512 (≈ 1850 µM) | 512 (≈ 1850 µM) | 256 (≈ 926 µM) | inhibition in vivo at 100 mg/kg [22]: 27.4%; Activity [23]: Not toxic; Activity [25]: 79.1% |
